CYP2C19 inhib – blockers of cytochrome P450 2C19 activity – biochemical, luminescence, ADME assay, primary screen; P33261; CYP2C19 Supersomes, luciferin-H EGE luminescence, 30 min; inhibition, % at 5 µM; 96,000 compounds, 21% hits;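 active means CYP2C19 inhibition above a set limit at 5 µM in the primary screen, cut at about 50% in these data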;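 further: plate controls were negative control wells for no effect and 2.5 mM tranylcypromine positive control for full effect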
Target sequence (P33261 whole entry, looked up): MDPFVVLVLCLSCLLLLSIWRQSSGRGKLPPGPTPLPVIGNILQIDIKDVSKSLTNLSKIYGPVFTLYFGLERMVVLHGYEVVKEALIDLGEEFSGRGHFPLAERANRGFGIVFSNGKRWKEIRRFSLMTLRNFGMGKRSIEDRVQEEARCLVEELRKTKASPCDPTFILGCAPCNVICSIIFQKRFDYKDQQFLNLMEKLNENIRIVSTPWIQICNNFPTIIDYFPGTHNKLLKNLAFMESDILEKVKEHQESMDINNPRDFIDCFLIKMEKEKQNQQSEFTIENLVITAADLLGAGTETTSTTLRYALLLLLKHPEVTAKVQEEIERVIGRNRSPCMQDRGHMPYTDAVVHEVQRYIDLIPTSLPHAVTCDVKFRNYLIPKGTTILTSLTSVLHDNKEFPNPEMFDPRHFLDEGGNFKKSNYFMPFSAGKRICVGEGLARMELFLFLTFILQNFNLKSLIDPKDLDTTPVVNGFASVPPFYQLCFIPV
CYP2C19 act – human CYP2C19 activators, primary screen, biochemical, luminescence | recombinant CYP2C19, luciferin-H EGE luminescence; active compounds read high; 0 = fully inhibited enzyme, 1 = untreated enzyme | Cytochrome P450 2C19 (Homo sapiens), P33261 | activation factor at 5 µM | 96,000 tested, under 10 active;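 active means activation factor of at least 2 at 5 µM in the primary screen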;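 further: 0 = wells with 2.5 mM tranylcypromine and 1 = vehicle-only wells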
CYP2C9 inh – blockers of cytochrome P450 2C9 activity – biochemical, luminescence, ADME assay, primary screen. CYP2C9 Supersomes, luciferin-H conversion. inhibition, % at 5 µM. 96,000 compounds, 20% hits. P11712;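 active means blocking of liver enzyme CYP2C9 beyond about 50% at 5 µM, limit read from the data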
Rev-RRE block – HIV-1 Rev-RRE binding inhibitors, primary screen, biochemical, FRET, protein-RNA interaction; P05866; Rev peptide-RRE RNA binding; inhibition, % at 8 µM; 97,000 compounds, 0.79% hits; AID 704, 2007;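 active means inhibition above the screen-wide mean plus 3 SD, cut at about 35% in these data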;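 further: 0% = median DMSO wells and 100% = median Neomycin B control wells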
Target sequence (P05866 whole entry, looked up): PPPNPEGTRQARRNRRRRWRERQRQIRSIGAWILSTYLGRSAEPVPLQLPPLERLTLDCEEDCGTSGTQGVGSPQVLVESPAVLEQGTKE
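Test system: labelled RRE RNA duplex and labelled Rev peptide. Times: 5 min compound–RNA preincubation, then 15 min with peptide, 25 °C. Doses: single-dose 8 µM. Measured by: FRET, excitation 480 nm, emission 540 nm donor and 671 nm acceptor. Measure: % inhibition of FRET ratio versus controls.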
Cav3 T inh – Cav3.2 calcium influx blockers – cell-based, Fluo-4 calcium fluorescence, FDSS, MLSMR library, primary screen; 100,000 compounds, 4% hits; B-score at 10 µM; Cav3.2-expressing cells; active compounds read low; Voltage-dependent T-type calcium channel subunit alpha-1H (Homo sapiens), O95180;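 active means single-dose well whose peak fluorescence ratio is a statistical outlier from its plate by either plate-standardised score or position-corrected B-score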
CYP2C9 activ – human CYP2C9 activators, primary screen, biochemical, luminescence; activation factor at 5 µM; 96,000 compounds, 1.4% hits; Cytochrome P450 2C9 (Homo sapiens), P11712; AID 1024, 2008; recombinant CYP2C9, luciferin-H conversion; active compounds read high; factor 1 = untreated enzyme, 0 = blocked;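 active means activation factor of 2 or more for CYP2C9 at a 5 µM dose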;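 further: 0 = sulfaphenazole-blocked wells and 1 = vehicle-only wells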
Active calls of the source: *; . = no result shown. This is a sample that favours compounds with a hit; in the whole collection about 27% have one here.

SMILES | CYP2C19 inhib | CYP2C19 act | CYP2C9 inh | Rev-RRE block | Cav3 T inh | CYP2C9 activ
CC(C)c1c(O)nc(SCC(=O)Nc2ccc3c(c2)CCC3)[nH]c1=O | 8 | 0.9 | 22 | . | -1.6 | 0.8
O=C(Nc1ccccc1)N1CCCC(c2nc(-c3cccs3)no2)C1 (configuration not stated) | 87* | 0.1 | 48 | . | -0.99 | 0.5
COCc1c(C)cc(C)c(/C=N/O)c1C | -2 | 1 | -21 | . | 0.093 | 1.2
CC(C)CC(=O)Nc1ccc(N2CCOCC2)cc1 | 7 | 0.9 | -6 | -1 | -0.44 | 1.1
COc1cccc(CNc2ccc3c(c2)ncn3C(C)C)c1OC | 86* | 0.1 | 64* | -5 | -0.055 | 0.4
O=C(CCNS(=O)(=O)c1cccs1)NCc1ccccc1 | 83* | 0.2 | 23 | 8 | 0.22 | 0.8
CC12CCC(=O)N1c1c(sc3nc(N4CCOCC4)c4c(c13)CCCC4)C(=O)N2 (configuration not stated) | 3 | 1 | 68* | 4 | 2.2 | 0.3
O=C(CSc1nnc(Cc2cc(=O)[nH]c(=O)[nH]2)n1-c1ccccc1)N1CCCc2ccccc21 | -4 | 1 | 18 | -1 | -0.056 | 0.8
CCOC(=O)C1CSc2[nH]c(=O)sc2C1c1ccccc1 (configuration not stated) | 81* | 0.2 | 62* | 11 | -0.037 | 0.4
CCn1c(C(=O)NC(C)c2ccc3c(c2)OCCO3)cc2sccc21 (configuration not stated) | 10 | 0.9 | 33 | 2 | -5.1* | 0.7
COc1ccc(C(=O)Cn2c(NCCO)nc3ccccc32)cc1OC | . | . | . | 5 | -0.27 | .
CC1(C(=O)NCCN2CCOCC2)C=CC2(CCCCC2)N1C(=O)c1ccccc1 (configuration not stated) | . | . | . | . | 0.3 | .
c1ccc(Cn2nnc3c(NCC4CCCO4)ncnc32)cc1 (configuration not stated) | 33 | 0.7 | -138 | 3 | -0.014 | 2.4*
COc1cc(/C=C(/C(=O)c2cccs2)c2nc3ccccc3[nH]2)cc(OC)c1O | 51* | 0.5 | 86* | 7 | . | 0.1
CCOC(=O)c1[nH]c(C)c(/C(O)=C2\C(=O)C(=O)N(CCN(C)C)C2c2ccncc2)c1C (configuration not stated) | -5 | 1 | 21 | 4 | 0.41 | 0.8
Cc1ccc(S(=O)(=O)Nc2cc(C(=O)N3CCOCC3)ccc2N2CCCCC2)cc1 | 37 | 0.6 | 57* | -2 | -2.9 | 0.4
Cc1nc2cc(NS(=O)(=O)c3c(C)c(C)cc(C)c3C)ccc2s1 | . | . | . | 12 | -1.9 | .
Cc1ccc(C)c(-c2cc(C(=O)Nc3sc(C)c(C)c3C(N)=O)c3ccccc3n2)c1 | 41 | 0.6 | 96* | 7 | -0.79 | 0
CN(C)CCCOC(=O)C1c2ccccc2Oc2ccccc21 | 74* | 0.3 | -23 | -6 | 0.012 | 1.2
Cc1ccc(Cn2cnc3ccccc32)cc1 | 77* | 0.2 | 58* | 4 | -0.76 | 0.4
COc1cc(NS(=O)(=O)c2ccc(F)cc2)c(OC)cc1NC(=O)C1CC1 | 98* | 0 | 16 | . | 0.35 | 0.8
CC(OC(=O)CN1C(=O)NC(C)(C)C1=O)C(=O)c1ccccc1 (configuration not stated) | 60* | 0.4 | 24 | 4 | 0.12 | 0.8
CC(=O)OCc1c(C(F)(F)F)nn(C)c1SCc1ccc(Cl)cc1 | 99* | 0 | 62* | 22 | -1.3 | 0.4
FC(F)(F)c1cc(-c2cccs2)nc(-n2cc(Cl)cn2)n1 | -6 | 1.1 | 29 | 4 | -2.1 | 0.7
CC(C)CC(C(=O)NC(=O)NCc1ccccc1)N1C(=O)c2ccccc2C1=O (configuration not stated) | 5 | 1 | 35 | 8 | 0.3 | 0.6
SMILES | CYP2C19 inhib | CYP2C19 act | CYP2C9 inh | Rev-RRE block | Cav3 T inh | CYP2C9 activ
COc1ccc(CNC(=O)c2cc3c(s2)CS(=O)C3)cc1 (configuration not stated) | 71* | 0.3 | 54* | 5 | 0.053 | 0.5
COc1ccccc1N1CCN(c2nc(C)nc3c2oc2ccccc23)CC1 | 32 | 0.7 | 26 | 4 | -3.5 | 0.7
CC(NS(=O)(=O)c1ccc(CCC(=O)NCc2cccnc2)cc1)c1ccccc1 (configuration not stated) | 58* | 0.4 | 71* | -1 | 1.1 | 0.3
Nc1nnc(SCCOc2ccccc2)s1 | 87* | 0.1 | 63* | 2 | -0.28 | 0.4
Cc1nn(Cc2ccc(Cl)cc2Cl)c(C)c1NC(=O)c1sc2ccccc2c1Cl | 2 | 1 | 8 | -2 | -0.92 | 0.9
COc1ccc(C2C3=C(CCCC3=O)Nc3nc(SCc4ccccc4)nn32)cc1OC (configuration not stated) | 15 | 0.9 | 42 | 4 | -0.78 | 0.6
CC(C)CCn1nc(C(=O)OC(C)C(=O)NC(N)=O)c2ccccc2c1=O (configuration not stated) | 37 | 0.6 | 67* | 11 | 0.26 | 0.3
Cc1nc(CSc2nnc3scc(-c4ccccc4)n23)cs1 | 23 | 0.8 | 9 | 8 | 0.41 | 0.9
COc1ccc(NCc2ccc3c(c2)OCO3)cc1Cl | 98* | 0 | 86* | 2 | -3.2 | 0.1
CCCCN1CC(O)=C(c2nc3ccccc3s2)C1=N | 45 | 0.5 | 64* | . | 0.35 | 0.4
O=C1CC(c2ccccc2)CN1Cc1ccccc1 (configuration not stated) | 93* | 0.1 | 19 | 0 | -1.4 | 0.8
Oc1ccc(N2CCN(C(c3ccccn3)c3nnnn3C3CCCC3)CC2)cc1 (configuration not stated) | . | . | . | -2 | 0.63 | .
COc1ccc(C2Nc3ccccc3C(=O)N2Cc2ccccc2)cc1COc1ccccn1 (configuration not stated) | 54* | 0.5 | 61* | 3 | -0.34 | 0.4
CCOC(=O)c1c(N)sc(C(=O)N2CCCCC2)c1C | . | . | . | 3 | -0.96 | .
COc1ccc(C2CC(=O)c3c(ccc4ccccc34)N2)cc1OC (configuration not stated) | 14 | 0.9 | 32 | 7 | . | 0.7
CN1CCC(=C2c3ccccc3C=Cc3ccccc32)CC1 | . | . | . | . | -5* | .
CCN(CC)C(=O)C(=O)N/N=C/c1cccc(Br)c1 | 2 | 1 | 6 | 2 | -0.85 | 0.9
CCc1ccc(NC(=O)C2(c3ccccc3)CC2(Cl)Cl)cc1 (configuration not stated) | 33 | 0.7 | 40 | 8 | -2.8 | 0.6

Source: PubChem BioAssay (several laboratories)
